# Entries after “also recorded” stand apart in the source; their conditions may differ. Read-outs that look alike come from different tables or passages of the source.
# Columns and labels:
# CYP3A [1] = conditions: oral contraceptives that are substrates of CYP3A; cited from earlier work
# [2] = format: in vivo, human; conditions: for Tmax: median (minimum through maximum); for Cmax: n = 22, mean ± SD; for t1/2: mean ± SD
# [3] = cited from earlier work; for elimination half-life: background statement for the sampling period, no reference given
# CYP3A [4] = conditions: cited from earlier work
# [5] = Safety monitoring in the phase 1 study; format: in vivo, human; conditions: healthy subjects
# Method in brief: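 Healthy adults aged 18-55 took part in a single-centre, open-label, two-period, single-sequence study with 24-day on-site confinement. Period 1 gave a single oral 150 mg extended-release CYP2B6 probe substrate dose after at least a 10-hour fast. Period 2 repeated that dose on day 12 of 16 days of oral test compound. Throughout, safety checks covered adverse events, physical exams, vital signs, ECG, haematology, chemistry and urinalysis.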
# CYP2B6 mRNA = conditions: in vitro, at concentrations higher than clinically relevant; cited from earlier work
# CYP2B6 = experiment: In vivo effect of upadacitinib on CYP2B6; set-up: species or system human
# JAK1 = conditions: less potent against JAK2, JAK3, and tyrosine kinase; cited from earlier work
# [6] = test system: CYP1A2, CYP2C9, CYP2C19, or CYP2D6; conditions: chronic dosing of upadacitinib 30 mg once daily, healthy volunteers; cited from earlier work
# [7] = cited from earlier work
# [8] = cited from earlier work; remark: listed apart in the source
# [9] = test system: CYP enzymes (CYP1A2, CYP2B6, CYP2C8, CYP2C9, CYP2C19, CYP2D6, and CYP3A4); conditions: at clinically relevant concentrations, cited from earlier work
# [10] = Study period 2, day 12: upadacitinib 30 mg once daily + bupropion 150 mg
# [11] = with upadacitinib 30 mg once daily
# [12] = with multiple doses of rifampin (broad CYP inducer)
# [13] = with the strong CYP3A inhibitor ketoconazole
# [14] = Period 1, day 1: bupropion 150-mg single dose
# [15] = Period 2, day 12: upadacitinib 30 mg once daily + bupropion 150-mg single dose
# [16] = Study period 1, day 1: bupropion 150 mg alone
# [17] = with upadacitinib relative to bupropion alone
smiles,measurement,setting,value
C#C[C@]1(O)CC[C@H]2[C@@H]3CCc4cc(O)ccc4[C@H]3CC[C@@]21C [ethinylestradiol],impact of upadacitinib on exposure,CYP3A [1],no impact
"CC(NC(C)(C)C)C(=O)c1cccc(Cl)c1 (stereo not shown) [Bupropion, bupropion]",Tmax,[2]; [10],5.0 (3.0‐8.0) h
same,AUC(0-inf),"[2]; human, plasma, oral, 150 mg",0.859 µg·h/mL
same,AUC(0-t),"[2]; human, plasma, oral, 150 mg",0.869 ± 0.271 µg·h/mL
same,Cmax,"[2]; human, plasma, oral, 150 mg, Cmax, Study period 1, day 1: bupropion 150 mg alone, plasma",0.0835 ± 0.0262 µg/mL
same,elimination half-life,[3],approximately 20 hours
Cc1ncc2n1-c1ccc(Cl)cc1C(c1ccccc1F)=NC2 [midazolam],decrease in exposures of midazolam,"CYP3A [4]; chronic dosing of upadacitinib 30 mg once daily, healthy volunteers",26%
same,decrease in midazolam AUC,CYP3A [4]; [11],26%
same,decrease in midazolam Cmax,CYP3A [4]; [11],26%
C#C[C@]1(O)CC[C@H]2[C@@H]3CCC4=CC(=O)CC[C@@H]4[C@H]3CC[C@@]21CC [levonorgestrel],impact of upadacitinib on exposure,CYP3A [1],no impact
CC[C@@H]1CN(C(=O)NCC(F)(F)F)C[C@@H]1c1cnc2cnc3[nH]ccc3n12 [upadacitinib],discontinuation because of adverse events,[5]; n = 22,no subject discontinued because of AEs
same,severity of the majority of treatment-emergent adverse events,"[5]; n = 22, upadacitinib 30 mg once daily and bupropion 150 mg",mild in severity
same,CYP2B6 mRNA expression,CYP2B6 mRNA,increase in CYP2B6 mRNA expression
same,effect on bupropion exposures (Cmax or AUC),CYP2B6; bupropion on day 12 of 16-day upadacitinib 30 mg once daily regimen,no relevant effect
same,effect on pharmacokinetics of substrates metabolized by CYP2B6,"CYP2B6; upadacitinib 30 mg once daily, multiple doses",no relevant effect; also recorded: lack of relevant effect
same,JAK1 inhibition,JAK1,potently inhibits
same,"effects on CYP1A2, CYP2C9, CYP2C19, or CYP2D6 activity",[6],no relevant effects
same,decrease in upadacitinib AUC,[7]; [12],~60%
same,decrease in upadacitinib Cmax,[7]; [12],approximately 50%
same,increase in upadacitinib AUC,[7]; [13],75%
same,increase in upadacitinib Cmax,[7]; [13],70%
same,dose eliminated unchanged in urine,[8],approximately 20%
same,inhibition or induction of the activity of CYP enzymes,[9],did not inhibit or induce
same,"inhibitor or inducer of drug-metabolizing enzymes, including CYP2B6",[9]; in vitro,not an inhibitor or inducer
"C[C@H]1NC(C)(C)CO[C@]1(O)c1cccc(Cl)c1 [Hydroxybupropion, hydroxybupropion]","Hydroxybupropion-to-bupropion metabolic ratio, AUCinf, central value, reference",[2]; [14],16.9
same,"Hydroxybupropion-to-bupropion metabolic ratio, AUCt, central value, reference",[2]; [14],16.5
same,"Hydroxybupropion-to-bupropion metabolic ratio, Cmax, central value, reference",[2]; [14],3.83
same,"Hydroxybupropion-to-bupropion metabolic ratio, AUCinf, central value, test",[2]; [15],13.2
same,"Hydroxybupropion-to-bupropion metabolic ratio, AUCt, central value, test",[2]; [15],13.1
same,"Hydroxybupropion-to-bupropion metabolic ratio, Cmax, central value, test",[2]; [15],3.45
same,t1/2,[2]; [16],25.1 ± 6.8 h
same,Tmax,[2]; [16],10.0 (5.0‐24.0) h
same,Cmax,"[2]; Study period 1, day 1: bupropion 150 mg alone, plasma",0.336 ± 0.15 µg/mL
same,t1/2,[2]; [10],23.9 ± 5.6 h
same,Tmax,[2]; [10],10.0 (6.0‐24.0) h
same,Cmax,"[2]; Study period 2, day 12: upadacitinib 30 mg once daily + bupropion 150 mg, plasma",0.264 ± 0.121 µg/mL
same,"AUCt ratio of central values, point estimate",[2]; with upadacitinib 30 mg once daily relative to bupropion alone,0.726
same,exposures (AUCinf) lower when administered with upadacitinib,[2]; with upadacitinib 30 mg once daily versus bupropion alone,28%
same,"Hydroxybupropion-to-bupropion metabolic ratio, AUCinf, ratio of central values, point estimate",[2]; [17],0.780
same,"Hydroxybupropion-to-bupropion metabolic ratio, AUCt, ratio of central values, point estimate",[2]; [17],0.790
same,"Hydroxybupropion-to-bupropion metabolic ratio, Cmax, ratio of central values, point estimate",[2]; [17],0.902
same,elimination half-life,[3],approximately 20 hours
same,range of variability in hydroxybupropion exposures,[3]; inter- and intrasubject variability,20% to 50%

# From paper PMC7984436 (Clinical Pharmacology in Drug Development, 2020)
